In ChEMBL document CHEMBL2375233, “Cytotoxic phorbol esters of Croton tiglium” (J Nat Prod, 2013) one finds IC50 data, which are given here for 20 compounds.

This assay relates to SNU-387. Nature of the assay: Cytotoxicity against human SNU387 cells after 48 hrs by MTT assay. Conditions: SNU-387, 48 h. The assay is classed as functional, cell-based. In a few lines:
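SNU387 hepatoma cells (Shanghai Cell Bank) grown in RPMI1640 with 10% FBS, seeded in 96-well plates and exposed to test compounds at various concentrations for 48 h. Viability read by MTT, absorbance at 570 nm. IC50 calculated from concentration-response; samples assayed in triplicate, paclitaxel as positive control.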
(Tetrazolium assays rely on reduction of a dye to a coloured formazan, in cell work by metabolically active cells.)

For orientation: IC50 means the concentration that inhibits the measured activity by half. Higher therefore signals a need for much substance. The compound `CCCCCCCCCCCC(=O)O[C@@]12[C@H](OC(=O)C(C)CC)[C@@H](C)[C@@]3(O)[C@@H](C=C(CO)C[C@]4(O)C(=O)C(C)=C[C@@H]34)[C@@H]1C2(C)C` (stereo not given in full) registered an IC50 of more than 10 µM. Under `CCCCCCCCCCCC(=O)O[C@@]12[C@H](OC(C)=O)[C@@H](C)[C@@]3(O)[C@@H](C=C(CO)C[C@]4(O)C(=O)C(C)=C[C@@H]34)[C@@H]1C2(C)C` stands more than 10 µM; under `C/C=C(\C)C(=O)O[C@@H]1[C@@H](C)[C@]2(O)[C@@H]3C=C(C)C(=O)[C@@H]3CC(CO)=C[C@H]2[C@@H]2C(C)(C)[C@]12OC(=O)C(C)C`, more than 10 µM. As to `CCCCC/C=C\C/C=C\CCCCCCCC(=O)OCC1=C[C@H]2[C@@H]3C(C)(C)[C@]3(OC(C)=O)[C@H](O)[C@@H](C)[C@]2(O)[C@@H]2C=C(C)C(=O)[C@@]2(O)C1`, it took 3.4 µM to reach half-maximal inhibition (IC50). In the case of `CCCCC/C=C\C/C=C\CCCCCCCC(=O)OCC1=C[C@H]2[C@@H]3C(C)(C)[C@]3(OC(C)=O)[C@H](O)[C@@H](C)[C@]2(O)[C@@H]2C=C(C)C(=O)[C@@H]2C1`, the IC50 came to 8.1 µM.

With `CC(=O)O[C@H]1C(=O)[C@@]2(C)[C@H]([C@H](OC(=O)c3ccccc3)[C@]3(O)C[C@H](OC(=O)[C@H](O)[C@@H](NC(=O)c4ccccc4)c4ccccc4)C(C)=C1C3(C)C)[C@]1(OC(C)=O)CO[C@@H]1C[C@@H]2O` [PACLITAXEL], the midpoint of inhibition, the IC50, lay at 0.27 µM. In turn, `CCCCCCCC/C=C\CCCCCCCC(=O)OCC1=C[C@H]2[C@@H]3C(C)(C)[C@]3(OC(C)=O)[C@H](O)[C@@H](C)[C@]2(O)[C@@H]2C=C(C)C(=O)[C@@]2(O)C1` returned a concentration for half-maximal inhibition (IC50) of 1.2 µM. This IC50 is about 4.4-fold higher than that of the compound before. As for `C/C=C(\C)C(=O)O[C@@H]1[C@@H](C)[C@]2(O)[C@@H]3C=C(C)C(=O)[C@@H]3CC(CO)=C[C@H]2[C@@H]2C(C)(C)[C@]12OC(=O)C(C)CC` (stereo not given in full), the 50% inhibitory concentration (IC50) is more than 10 µM. As to `C/C=C(\C)C(=O)O[C@@H]1[C@@H](C)[C@]2(O)[C@@H]3C=C(C)C(=O)[C@@H]3CC(CO)=C[C@H]2[C@@H]2C(C)(C)[C@]12OC(=O)Cc1ccccc1`, the IC50 was more than 10 µM. Consider `CCC(C)C(=O)O[C@@H]1[C@@H](C)[C@@]2(O)[C@@H](C=C(CO)C[C@]3(O)C(=O)C(C)=C[C@@H]23)[C@@H]2C(C)(C)[C@]12OC(=O)C(C)C` (stereo not given in full), for which the IC50 is more than 10 µM. Take `CCCCCCCCCCCCCC(=O)O[C@@H]1[C@@H](C)[C@@]2(O)[C@@H](C=C(CO)C[C@]3(O)C(=O)C(C)=C[C@@H]23)[C@@H]2C(C)(C)[C@]12OC(C)=O` [PHORBOL MYRISTATE ACETATE]: the IC50 was more than 10 µM. As to `C/C=C(\C)C(=O)O[C@@H]1[C@@H](C)[C@]2(O)[C@@H]3C=C(C)C(=O)[C@@H]3CC(CO)=C[C@H]2[C@@H]2C(C)(C)[C@]12OC(=O)CCCCCCCCC`, the IC50 was more than 10 µM.

Compound `CCCCCCCCCCCCCCCC(=O)O[C@@H]1[C@@H](C)[C@@]2(O)[C@@H](C=C(CO)C[C@]3(O)C(=O)C(C)=C[C@@H]23)[C@@H]2C(C)(C)[C@]12OC(C)=O` yielded a half-maximal inhibitory concentration (IC50) of more than 10 µM. Under `C/C=C(\C)C(=O)O[C@@H]1[C@@H](C)[C@@]2(O)[C@@H](C=C(CO)C[C@]3(O)C(=O)C(C)=C[C@@H]23)[C@@H]2C(C)(C)[C@]12OC(=O)C(C)C` stands more than 10 µM; under `CCCCCCCCCC(=O)O[C@@]12[C@H](OC(C)=O)[C@@H](C)[C@@]3(O)[C@@H](C=C(CO)C[C@]4(O)C(=O)C(C)=C[C@@H]34)[C@@H]1C2(C)C`, more than 10 µM; under `C/C=C(\C)C(=O)O[C@@H]1[C@@H](C)[C@]2(O)[C@@H]3C=C(C)C(=O)[C@@H]3CC(CO)=C[C@H]2[C@@H]2C(C)(C)[C@]12OC(C)=O`, more than 10 µM. Under `C/C=C(\C)C(=O)O[C@@]12[C@H](OC(=O)C(C)CC)[C@@H](C)[C@@]3(O)[C@@H](C=C(CO)C[C@]4(O)C(=O)C(C)=C[C@@H]34)[C@@H]1C2(C)C` (stereo not given in full) stands more than 10 µM; under `CCCCCCCC/C=C\CCCCCCCC(=O)OCC1=C[C@H]2[C@@H]3C(C)(C)[C@]3(OC(C)=O)[C@H](O)[C@@H](C)[C@]2(O)[C@@H]2C=C(C)C(=O)[C@@H]2C1`, 6.6 µM; under `C/C=C(\C)C(=O)O[C@@H]1[C@@H](C)[C@@]2(O)[C@@H](C=C(CO)C[C@]3(O)C(=O)C(C)=C[C@@H]23)[C@@H]2C(C)(C)[C@]12OC(=O)C(C)CC` (stereo not given in full), 8.7 µM.

The compound `C/C=C(\C)C(=O)O[C@@H]1[C@@H](C)[C@@]2(O)[C@@H](C=C(CO)C[C@]3(O)C(=O)C(C)=C[C@@H]23)[C@@H]2C(C)(C)[C@]12OC(=O)CC` returned a half-maximal inhibitory concentration (IC50) of more than 10.2 µM.
